Tested on: Mouse plasma protein binding, RED dialysis, LC/MS/MS
Test: fraction bound to mouse plasma proteins – biochemical, rapid equilibrium dialysis, LC/MS/MS, ADME assay, late-stage follow-up (AID 1937)
Details: stronger effect = higher value
How it was run: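 Material: mouse plasma in RED dialysis device; buffer or medium: Isotonic phosphate-buffered saline, pH 7.4, as dialysis buffer; doses: two final plasma concentrations, 1 µM and 10 µM, with 0.1% DMSO; incubation: dialysis for 4 h at 37 °C with shaking; signal: LC/MS/MS of both dialysis chambers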

- plasma protein bound (at 1 µM): 99.8%
- plasma protein bound (bound, at 10 µM): 99.8%
SMILES: CC1Cc2cc(S(=O)(=O)N3CCN(c4ccc(Cl)cc4)CC3)ccc2N1C(=O)C1CC1 (configuration not stated)
